According to ChEMBL document CHEMBL1123146, “Design, synthesis, and evaluation of omega-iodovinyl- and omega-iodoalkyl-substituted methyl-branched long-chain fatty acids” (J Med Chem, 1985):

Tests used:
[1] = system: Rattus norvegicus; test: Concentration was measured in liver tissue of unfasted Fischer 344 rats administered intravenously after 5 minute (radiolabeled with [125I]-; format: ADME, organism-based; conditions: in vivo, iv, 5 min
Outline: (§1)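 Female Fischer 344 rats, 10-12 weeks old, 170-200 g, with food and water ad libitum. The 125I-fatty acid was taken up in ethanol, added dropwise to stirred 6% BSA at ~40 °C (final ethanol 10%), filtered, and given as 0.5 mL via lateral tail vein under ether anesthesia. Rats were killed by cervical fracture; blood was taken by cardiac puncture. Organs were rinsed, blotted, weighed and gamma-counted against injectate standards to give %ID/g. Five rats per time point.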

[2] = system: Rattus norvegicus; test: Concentration was measured in heart tissue of unfasted Fischer 344 rats administered intravenously after 10 min (radiolabeled with [125I]-; format: ADME, organism-based; conditions: in vivo, iv; outline: as §1
[3] = system: Rattus norvegicus; test: Concentration was measured in kidney tissue of unfasted Fischer 344 rats administered intravenously after 2 minute (radiolabeled with [125I]-; format: ADME, organism-based; conditions: in vivo, iv, 2 min; outline: as §1
[4] = system: Rattus norvegicus; test: Concentration was measured in liver tissue of unfasted Fischer 344 rats administered intravenously after 2 minute (radiolabeled with [125I]-; format: ADME, organism-based; conditions: in vivo, iv, 2 min; outline: as §1
[5] = system: Rattus norvegicus; test: Concentration was measured in liver tissue of unfasted Fischer 344 rats administered intravenously after 60 minute (radiolabeled with [125I]-; format: ADME, organism-based; conditions: in vivo, iv, 1 h; outline: as §1
[6] = system: Rattus norvegicus; test: Concentration was measured in heart tissue of unfasted Fischer 344 rats administered intravenously after 60 minute (radiolabeled with [125I]-; format: ADME, organism-based; conditions: in vivo, iv, 1 h; outline: as §1
[7] = system: Rattus norvegicus; test: Concentration was measured in thyroid tissue of unfasted Fischer 344 rats administered intravenously after 60 minute (radiolabeled with [125I]-; format: ADME, organism-based, Thyroid gland; conditions: in vivo, iv, 1 h
Outline: (§2)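 Female Fischer 344 rats, 10–12 weeks old (170–200 g), with food and water ad libitum, five per time point. The radioiodinated fatty acid was dissolved in ethanol, added to 6% BSA at ~40 °C (final 10% ethanol), filtered, and injected into a lateral tail vein (0.5 mL) under ether anesthesia. Blood was taken by cardiac puncture; organs were rinsed, blotted, weighed and gamma-counted against injectate standards. Output is % injected dose/g.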

[8] = system: Rattus norvegicus; test: Concentration was measured in kidney tissue of unfasted Fischer 344 rats administered intravenously after 60 minute (radiolabeled with [125I]-; format: ADME, organism-based; conditions: in vivo, iv, 1 h; outline: as §1
[9] = system: Rattus norvegicus; test: Concentration was measured in mean heart/blood tissue of unfasted Fischer 344 rats administered intravenously after 2 minute (radiolabeled with [125I]-; format: ADME, organism-based; conditions: in vivo, iv, 2 min
[10] = system: Rattus norvegicus; test: Concentration was measured in lungs tissue of unfasted Fischer 344 rats administered intravenously after 5 minute (radiolabeled with [125I]-; format: ADME, organism-based, Lung; conditions: in vivo, iv, 5 min; outline: as §1
[11] = system: Rattus norvegicus; test: Concentration was measured in thyroid tissue of unfasted Fischer 344 rats administered intravenously after 2 minute (radiolabeled with [125I]-; format: ADME, organism-based, Thyroid gland; conditions: in vivo, iv, 2 min; outline: as §2
[12] = system: Rattus norvegicus; test: Concentration was measured in kidney tissue of unfasted Fischer 344 rats administered intravenously after 5 minute (radiolabeled with [125I]-; format: ADME, organism-based; conditions: in vivo, iv, 5 min; outline: as §1
[13] = system: Rattus norvegicus; test: Concentration was measured in lungs tissue of unfasted Fischer 344 rats administered intravenously after 2 minute (radiolabeled with [125I]-; format: ADME, organism-based, Lung; conditions: in vivo, iv, 2 min; outline: as §1
[14] = system: Rattus norvegicus; test: Concentration was measured in liver tissue f unfasted Fischer 344 rats administered intravenously after 10 minute (radiolabeled with [125I]-; format: ADME, organism-based; conditions: in vivo, iv, 10 min; outline: as §1
[15] = system: Rattus norvegicus; test: Concentration was measured in heart tissue of unfasted Fischer 344 rats administered intravenously after 5 minute (radiolabeled with [125I]-; format: ADME, organism-based; conditions: in vivo, iv, 5 min; outline: as §1
[16] = system: Rattus norvegicus; test: Concentration was measured in lungs tissue of unfasted Fischer 344 rats administered intravenously after 60 minute (radiolabeled with [125I]-; format: ADME, organism-based, Lung; conditions: in vivo, iv, 1 h; outline: as §1
[17] = system: Rattus norvegicus; test: Concentration was measured in blood tissue of unfasted Fischer 344 rats administered intravenously after 10 minute (radiolabeled with [125I]-; format: ADME, organism-based; conditions: in vivo, iv, 10 min; outline: as §1
[18] = system: Rattus norvegicus; test: Concentration was measured in mean heart/blood tissue of fasted Fischer 344 rats administered intravenously after 60 minute (radiolabeled with [125I]-; conditions: in vivo, iv, 1 h
[19] = system: Rattus norvegicus; test: Concentration was measured in kidney tissue of unfasted Fischer 344 rats administered intravenously after 10 minute (radiolabeled with [125I]-; format: ADME, organism-based; conditions: in vivo, iv, 10 min; outline: as §1
[20] = species on record: Rattus norvegicus; test: Specific activity was determined with radioiodinated iodine-125; format: functional
[21] = system: Rattus norvegicus; test: Concentration was measured in blood tissue of unfasted Fischer 344 rats administered intravenously after 5 minute (radiolabeled with [125I]-; format: ADME, organism-based; conditions: in vivo, iv, 5 min; outline: as §1
[22] = system: Rattus norvegicus; test: Concentration was measured in blood tissue of unfasted Fischer 344 rats administered intravenously after 60 minute (radiolabeled with [125I]-; format: ADME, organism-based; conditions: in vivo, iv, 1 h; outline: as §1
[23] = system: Rattus norvegicus; test: Concentration was measured in thyroid tissue of unfasted Fischer 344 rats administered intravenously after 10 minute (radiolabeled with [125I]-; format: ADME, organism-based, Thyroid gland; conditions: in vivo, iv, 10 min
Outline: (§3)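 Female Fischer 344 rats, five per time point, each given 11 μCi of the ¹²⁵I-labeled fatty acid (~269 mCi/mmol) via a lateral tail vein in 0.5 mL of 6% BSA (10% ethanol) under ether anesthesia. Blood was drawn by cardiac puncture; organs were rinsed, weighed and gamma-counted against injectate standards. Output is % injected dose/g and mean heart/blood ratio.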

[24] = system: Rattus norvegicus; test: Concentration was measured in blood tissue of unfasted Fischer 344 rats administered intravenously after 2 minute (radiolabeled with [125I]-; format: ADME, organism-based; conditions: in vivo, iv, 2 min; outline: as §1
[25] = system: Rattus norvegicus; test: Concentration was measured in heart tissue of unfasted Fischer 344 rats administered intravenously after 2 minute (radiolabeled with [125I]-; format: ADME, organism-based; conditions: in vivo, iv, 2 min; outline: as §1
[26] = system: Rattus norvegicus; test: Concentration was measured in lungs tissue of unfasted Fischer 344 rats administered intravenously after 10 minute (radiolabeled with [125I]-; format: ADME, organism-based, Lung; conditions: in vivo, iv, 10 min; outline: as §1
[27] = system: Rattus norvegicus; test: Concentration was measured in mean heart/blood tissue of fasted Fischer 344 rats administered intravenously after 5 minute (radiolabeled with [125I]-; conditions: in vivo, iv, 5 min
[28] = system: Rattus norvegicus; test: Concentration was measured in thyroid tissue of unfasted Fischer 344 rats administered intravenously after 5 minute (radiolabeled with [125I]-; format: ADME, organism-based, Thyroid gland; conditions: in vivo, iv, 5 min; outline: as §2
[29] = system: Rattus norvegicus; test: Concentration was measured in mean heart/blood tissue of unfasted Fischer 344 rats administered intravenously after 10 minute (radiolabeled with [125I]-; format: ADME, organism-based; conditions: iv, 10 min; outline: as §3

Distribution [1]: 2.5% | Distribution [2]: 1.77% | Distribution [3]: 1.35% | Distribution [4]: 3.93% | Distribution [5]: 0.95% | Distribution [6]: 0.95% | Distribution [7]: 217% | Distribution [8]: 0.59% | Distribution [9]: 1.09% | Distribution [10]: 1.03% | Distribution [11]: 22.5% | Distribution [12]: 1.06% | Distribution [13]: 1.75% | Distribution [14]: 2.54% | Distribution [15]: 1.93% | Distribution [16]: 0.68% | Distribution [17]: 1.31% | Distribution [18]: 1.32% | Distribution [19]: 0.96% | Distribution [21]: 1.43% | Distribution [22]: 0.72% | Distribution [23]: 43.3% | Distribution [24]: 2.47% | Distribution [25]: 2.68% | Distribution [26]: 1.16% | Distribution [27]: 1.35% | Distribution [28]: 30.2% | Distribution [29]: 1.35%
SMILES: CC(CCCCCCCCCCCCCCI)CC(=O)O (centres undefined)
Specific activity [20]: 0.269 Ci mM-1
